Assay results published in ChEMBL document CHEMBL3425497, “Discovery of (R)-1-(3-((2-chloro-4-(((2-hydroxy-2-(8-hydroxy-2-oxo-1,2-dihydroquinolin-5-yl)ethyl)amino)methyl)-5-methoxyphenyl)amino)-3-oxopropyl)piperidin-4-yl [1,1'-biphenyl]-2-ylcarbamate (TD-5959, GSK961081, batefenterol): first-in-class dual pharmacology multivalent muscarinic antagonist and …” (J Med Chem, 2015).
The source made the active and inactive calls. The rule behind the calls is not given here.

What was measured:
[1] = target: Beta-2 adrenergic receptor (Homo sapiens, UniProt P07550); test: Agonist activity at human beta2 adrenergic receptor expressed in HEK293 cells assessed as cAMP accumulation using [125I]cAMP by scintillation counting; type: functional, cell-based
[2] = target: Muscarinic acetylcholine receptor M3 (Homo sapiens, UniProt P20309); test: Displacement of [3H]NMS from human muscarinic M3 receptor expressing CHO-K1 cells incubated for 60 mins or 6 hrs by liquid scintillation counting; type: cell-based
Cavia porcellus [3] = test: Bronchoprotection in male Duncan Hartley guinea pig bronchoconstriction einthoven model assessed as inhibition of methacholine-induced bronchoconstriction at 100 microg/ml, inhalation after 24 hrs by in vivo beta2 adrenergic receptor agonist activity assay; type: functional; set-up: scale not given: the % may be the effect or the level left
Outline: (§1)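 Einthoven bronchoprotection in guinea pigs, read as % bronchoprotection 24 h after inhaled dosing. The TFA salt was used in the initial experiments. For one compound, the edisylate salt was compared with the TFA form. Group sizes were n = 3–8.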

Cavia porcellus [4] = test: Bronchoprotection in male Duncan Hartley guinea pig bronchoconstriction einthoven model assessed as inhibition of methacholine-induced bronchoconstriction at 100 microg/ml, inhalation after 24 hrs by in vivo muscarinic acetylcholine receptor antagonist activity assay; type: functional; set-up: scale not given: the % may be the effect or the level left; outline: as §1
Cavia porcellus [5] = test: Bronchoprotection in male Duncan Hartley guinea pig bronchoconstriction einthoven model assessed as inhibition of methacholine-induced bronchoconstriction at 100 microg/ml, inhalation after 1.5 hrs by in vivo muscarinic antagonist and beta2 agonist activity assay; type: functional
Cavia porcellus [6] = test: Bronchoprotection in male Duncan Hartley guinea pig bronchoconstriction einthoven model assessed as inhibition of methacholine-induced bronchoconstriction at 100 microg/ml, inhalation after 1.5 hrs by in vivo beta2 adrenergic receptor agonist activity assay; type: functional; set-up: scale not given: the % may be the effect or the level left
Cavia porcellus [7] = test: Bronchoprotection in male Duncan Hartley guinea pig bronchoconstriction einthoven model assessed as inhibition of methacholine-induced bronchoconstriction at 100 microg/ml, inhalation after 1.5 hrs by in vivo muscarinic acetylcholine receptor antagonist activity assay; type: functional
Cavia porcellus [8] = test: Bronchoprotection in male Duncan Hartley guinea pig bronchoconstriction einthoven model assessed as inhibition of methacholine-induced bronchoconstriction at 100 microg/ml, inhalation after 24 hrs by in vivo muscarinic antagonist and beta2 agonist activity assay; type: functional; outline: as §1
Cavia porcellus [9] = test: Bronchoprotection in male Duncan Hartley guinea pig bronchoconstriction einthoven model assessed as inhibition of methacholine-induced bronchoconstriction at 10 microg/ml, inhalation after 24 hrs by in vivo beta2 adrenergic receptor agonist activity assay; type: functional, organism-based
Outline: (§2)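 Guinea pig Einthoven bronchoprotection model after test compound dosing (TFA salt in initial experiments). % bronchoprotection was scored separately as MA, BA and combined MABA activity, at 1.5 h or 24 h postdose; n = 3–8 animals per group.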

Cavia porcellus [10] = test: Bronchoprotection in male Duncan Hartley guinea pig bronchoconstriction einthoven model assessed as inhibition of methacholine-induced bronchoconstriction at 10 microg/ml, inhalation after 1.5 hrs by in vivo beta2 adrenergic receptor agonist activity assay; type: functional, organism-based; outline: as §2
Cavia porcellus [11] = test: Bronchoprotection in male Duncan Hartley guinea pig bronchoconstriction einthoven model assessed as inhibition of methacholine-induced bronchoconstriction at 10 microg/ml, inhalation after 24 hrs by in vivo muscarinic acetylcholine receptor antagonist activity assay; type: functional; set-up: scale not given: the % may be the effect or the level left; outline: as §2
Cavia porcellus [12] = test: Bronchoprotection in male Duncan Hartley guinea pig bronchoconstriction einthoven model assessed as inhibition of methacholine-induced bronchoconstriction at 10 microg/ml, inhalation after 1.5 hrs by in vivo muscarinic acetylcholine receptor antagonist activity assay; type: functional; set-up: scale not given: the % may be the effect or the level left; outline: as §2
Cavia porcellus [13] = test: Bronchoprotection in male Duncan Hartley guinea pig bronchoconstriction einthoven model assessed as inhibition of methacholine-induced bronchoconstriction at 10 microg/ml, inhalation after 1.5 hrs by in vivo muscarinic antagonist and beta2 agonist activity assay; type: functional, organism-based; outline: as §2
Cavia porcellus [14] = organism: Cavia porcellus; test: Antisialagogue activity in guinea pig assessed as inhibition of pilocarpine-induced sialagogue response at 10 ug/ml, inhalation after 1.5 hrs; type: functional
Cavia porcellus [15] = test: Bronchoprotection in male Duncan Hartley guinea pig bronchoconstriction einthoven model assessed as inhibition of methacholine-induced bronchoconstriction at 10 microg/ml, inhalation after 24 hrs by in vivo muscarinic antagonist and beta2 agonist activity assay; type: functional, organism-based; outline: as §2
Cavia porcellus [16] = organism: Cavia porcellus; test: Antisialagogue activity in guinea pig assessed as inhibition of pilocarpine-induced sialagogue response at 100 ug/ml, inhalation after 1.5 hrs; type: functional
Outline: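 Guinea pigs were pretreated with test compound by inhalation. At 1.5 h post-dose they were challenged with pilocarpine. The sialagogue (salivation) response was recorded as % inhibition.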

Chain of Muscarinic acetylcholine receptor M3 (P20309 whole entry): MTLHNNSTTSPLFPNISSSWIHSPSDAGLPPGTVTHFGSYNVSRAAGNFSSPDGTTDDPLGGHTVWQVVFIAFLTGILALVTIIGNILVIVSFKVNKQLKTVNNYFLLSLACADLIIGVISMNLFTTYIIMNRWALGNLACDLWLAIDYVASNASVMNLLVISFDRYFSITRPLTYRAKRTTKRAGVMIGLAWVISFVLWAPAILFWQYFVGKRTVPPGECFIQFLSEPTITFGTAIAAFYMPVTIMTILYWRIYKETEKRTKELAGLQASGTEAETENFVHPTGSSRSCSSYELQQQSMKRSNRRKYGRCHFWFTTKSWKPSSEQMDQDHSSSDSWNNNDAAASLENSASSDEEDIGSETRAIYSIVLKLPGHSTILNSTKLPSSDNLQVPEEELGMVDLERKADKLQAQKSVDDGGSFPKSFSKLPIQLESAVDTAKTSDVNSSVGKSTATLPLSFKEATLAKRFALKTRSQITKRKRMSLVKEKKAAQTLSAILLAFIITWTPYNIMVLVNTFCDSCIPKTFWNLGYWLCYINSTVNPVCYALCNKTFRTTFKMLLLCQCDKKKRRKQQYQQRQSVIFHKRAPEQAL
Chain of Beta-2 adrenergic receptor (P07550 whole entry): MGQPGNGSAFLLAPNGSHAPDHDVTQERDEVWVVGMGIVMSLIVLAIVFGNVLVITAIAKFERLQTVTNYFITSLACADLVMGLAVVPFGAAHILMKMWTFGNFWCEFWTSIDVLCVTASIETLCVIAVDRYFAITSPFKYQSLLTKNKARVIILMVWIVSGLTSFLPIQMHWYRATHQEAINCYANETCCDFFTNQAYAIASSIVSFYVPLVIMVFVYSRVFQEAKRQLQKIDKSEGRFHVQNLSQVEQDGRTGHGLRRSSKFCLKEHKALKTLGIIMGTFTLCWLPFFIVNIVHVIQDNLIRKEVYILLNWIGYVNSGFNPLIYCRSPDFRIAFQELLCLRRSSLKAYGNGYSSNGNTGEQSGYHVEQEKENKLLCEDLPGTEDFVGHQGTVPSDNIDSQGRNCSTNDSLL

SMILES | EC50 [1] | Ki [2] | Activity (Cavia porcellus [3]) | Activity (Cavia porcellus [4]) | further results
CN(CCN1CCC(OC(=O)Nc2ccccc2-c2ccccc2)CC1)C(=O)c1ccc(CNC[C@H](O)c2ccc(O)c3[nH]c(=O)ccc23)cc1 | 0.251 nM | 0.794 nM |  |  | 
COc1cc(NC(=O)CCN2CCC(OC(=O)Nc3ccccc3-c3ccccc3)CC2)c(C)cc1CNC[C@H](O)c1ccc(O)c2[nH]c(=O)ccc12 | 0.316 nM | 0.316 nM |  |  | 
O=C(CCN1CCC(OC(=O)Nc2ccccc2-c2ccccc2)CC1)NCCCCCNC[C@H](O)c1ccc(O)c2[nH]c(=O)ccc12 | 0.126 nM | 0.1 nM |  |  | 
O=C(Nc1ccccc1-c1ccccc1)OC1CCN(CCNC(=O)c2ccc(CNC[C@H](O)c3ccc(O)c4[nH]c(=O)ccc34)cc2)CC1 | 0.501 nM | 0.631 nM | 20% | 74% | 
COc1cc(N(C)C(=O)CCN2CCC(OC(=O)Nc3ccccc3-c3ccccc3)CC2)ccc1CNC[C@H](O)c1ccc(O)c2[nH]c(=O)ccc12 | 50.1 nM | 0.631 nM |  |  | 
Cc1cc(CNC[C@H](O)c2ccc(O)c3[nH]c(=O)ccc23)ccc1N(C)C(=O)CCN1CCC(OC(=O)Nc2ccccc2-c2ccccc2)CC1 | 3.98 nM | 0.2 nM |  |  | 
COc1cc(C(=O)NCCN2CCC(OC(=O)Nc3ccccc3-c3ccccc3)CC2)ccc1CNC[C@H](O)c1ccc(O)c2[nH]c(=O)ccc12 | 1.58 nM | 6.31 nM |  |  | 
COc1c(CNC[C@H](O)c2ccc(O)c3[nH]c(=O)ccc23)ccc(NC(=O)CCN2CCC(OC(=O)Nc3ccccc3-c3ccccc3)CC2)c1C | 0.251 nM | 0.501 nM |  |  | 
Cc1cc(C(=O)NCCN2CCC(OC(=O)Nc3ccccc3-c3ccccc3)CC2)c(C)cc1CNC[C@H](O)c1ccc(O)c2[nH]c(=O)ccc12 | 0.158 nM | 3.16 nM |  |  | 
NC(=O)C(c1ccccc1)(c1ccccc1)[C@@H]1CCN(CCc2ccc3c(c2)CCO3)C1 [DARIFENACIN] |  |  | 43% | 72% | Activity (Cavia porcellus [5]): inactive; Activity (Cavia porcellus [6]): 74%; Activity (Cavia porcellus [7]): inactive; Activity (Cavia porcellus [8]): inactive
O=C(CCN1CCC(OC(=O)Nc2ccccc2-c2ccccc2)CC1)N[C@H]1CC[C@H](CNC[C@H](O)c2ccc(O)c3[nH]c(=O)ccc23)CC1 | 0.158 nM | 0.316 nM |  |  | 
COc1cc(CNC[C@H](O)c2ccc(O)c3[nH]c(=O)ccc23)ccc1NC(=O)CCN1CCC(OC(=O)Nc2ccccc2-c2ccccc2)CC1 | 0.501 nM | 1.58 nM | 33% | 22% | 
C[N+]1(C)[C@@H]2C[C@@H](OC(=O)C(O)(c3cccs3)c3cccs3)C[C@H]1[C@@H]1O[C@@H]12 [TIOTROPIUM] |  |  |  |  | Activity (Cavia porcellus [9]): inactive; Activity (Cavia porcellus [10]): inactive; Activity (Cavia porcellus [11]): 75%; Activity (Cavia porcellus [12]): 90%; Activity (Cavia porcellus [13]): inactive; inhibition (INH) (Cavia porcellus [14]): 99%; Activity (Cavia porcellus [15]): inactive
COc1cc(NC(=O)CCN2CCC(OC(=O)Nc3ccccc3-c3ccccc3)CC2)ccc1CNC[C@H](O)c1ccc(O)c2[nH]c(=O)ccc12 | 0.251 nM | 0.158 nM | 72% | 81% | Activity (Cavia porcellus [6]): 70%; Activity (Cavia porcellus [7]): 94%; inhibition (INH) (Cavia porcellus [16]): -3%
COc1ccc(CCNC[C@H](O)c2ccc(O)c3[nH]c(=O)ccc23)cc1NC(=O)CCN1CCC(OC(=O)Nc2ccccc2-c2ccccc2)CC1 | 1.26 nM | 7.94 nM |  |  | 
O=C(CCN1CCC(OC(=O)Nc2ccccc2-c2ccccc2)CC1)Nc1ccc(CNC[C@H](O)c2ccc(O)c3[nH]c(=O)ccc23)cc1 | 0.251 nM | 0.0794 nM | -2% | 98% | Activity (Cavia porcellus [6]): 47%; inhibition (INH) (Cavia porcellus [16]): 82%
Cc1cc(NC(=O)CCN2CCC(OC(=O)Nc3ccccc3-c3ccccc3)CC2)ccc1CNC[C@H](O)c1ccc(O)c2[nH]c(=O)ccc12 | 0.2 nM | 1.26 nM |  |  | 
O=C(Nc1ccccc1-c1ccccc1)OC1CCN(CCCCCCCCCNC[C@H](O)c2ccc(O)c3[nH]c(=O)ccc23)CC1 |  |  | 10% | 72% | Activity (Cavia porcellus [6]): 63%; Activity (Cavia porcellus [7]): 94%
O=C(CCN1CCC(OC(=O)Nc2ccccc2-c2ccccc2)CC1)Nc1ccc(CNC[C@H](O)c2ccc(O)c3[nH]c(=O)ccc23)c(Cl)c1 | 0.501 nM | 0.2 nM |  |  | 
Cc1cc(CNC[C@H](O)c2ccc(O)c3[nH]c(=O)ccc23)ccc1NC(=O)CCN1CCC(OC(=O)Nc2ccccc2-c2ccccc2)CC1 | 0.2 nM | 0.0501 nM | 20% | 92% | Activity (Cavia porcellus [8]): 96%
COc1c(CNC[C@H](O)c2ccc(O)c3[nH]c(=O)ccc23)ccc(NC(=O)CCN2CCC(OC(=O)Nc3ccccc3-c3ccccc3)CC2)c1Cl | 0.398 nM | 0.631 nM |  |  | 
O=C(CCN1CCC(OC(=O)Nc2ccccc2-c2ccccc2)CC1)Nc1cccc(CCNC[C@H](O)c2ccc(O)c3[nH]c(=O)ccc23)c1 | 0.1 nM | 1 nM | 46% | 51% | Activity (Cavia porcellus [5]): 93%; Activity (Cavia porcellus [6]): 80%; Activity (Cavia porcellus [7]): 77%; Activity (Cavia porcellus [8]): 72%; inhibition (INH) (Cavia porcellus [16]): 23%
COc1cc(N(C)C(=O)CCN2CCC(OC(=O)Nc3ccccc3-c3ccccc3)CC2)c(Cl)cc1CNC[C@H](O)c1ccc(O)c2[nH]c(=O)ccc12 | 0.794 nM | 0.316 nM |  |  | 
COc1ccc(NC(=O)CCN2CCC(OC(=O)Nc3ccccc3-c3ccccc3)CC2)cc1CCNC[C@H](O)c1ccc(O)c2[nH]c(=O)ccc12 | 0.794 nM | 2 nM |  |  | 
O=C(CCN1CCC(OC(=O)Nc2ccccc2-c2ccccc2)CC1)Nc1ccc(CNC[C@H](O)c2ccc(O)c3[nH]c(=O)ccc23)cc1Cl | 0.251 nM | 0.2 nM | 25% |  | 
